Experiments:
CLL cells = experiment: MTT cell viability assay in primary CLL samples; type: cell-based, human; conditions: six fresh primary CLL patient samples, 24 hours with 0-20 μM peptide
Method in brief: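 Human PBMCs isolated from fresh patient blood by density centrifugation and kept in RPMI 1640 with 10% FBS and penicillin/streptomycin. Seeded at 3 × 10^5 cells/well with 0–20 µmol/l unlabelled test peptide under tissue-culture conditions, then MTT read-out. Viability expressed as percentage of untreated controls.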

HeLa and glioma cells = conditions: cited from earlier work

NH2-asrslhslaG-Ahx-rrrrrrrrGC-COOH [asr-a-r8]
Cell viability (in words) (CLL cells): no loss of viability

FFLIPKG-R8
Cell uptake and distribution (in words) (HeLa and glioma cells): diffusely label the cytoplasm within five minutes
